For 23 compounds, EC50, solubility and Activity results are on record in ChEMBL document CHEMBL1921718, “Structure-activity relationships in toll-like receptor 2-agonists leading to simplified monoacyl lipopeptides” (J Med Chem, 2011).

As usually defined, the EC50 is the concentration at which the effect is half-maximal.

The target of one data set is Toll-like receptor 2 (Homo sapiens, UniProt O60603). Put plainly: Agonist activity at human TLR2 expressed in HEK293 cells assessed as NF-kappaB induction measured soluble alkaline phosphatase after 12 hrs by spectrophotometric analysis. The class given is functional, cell-based. Put shortly:
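HEK-Blue cells (HEK293 stably transfected with human TLR2 and NF-κB-driven secreted alkaline phosphatase) kept in selection medium with zeocin and normocin; seeded ~10^5 cells/mL, grown to confluency, then stimulated 12 h with serially diluted compounds. Supernatant sAP read spectrophotometrically at 620 nm using an alkaline phosphatase-specific chromogen in the detection medium.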

A short description of data set [1]: Aqueous solubility of the compound. The data set is classed as physicochemical. The conditions noted are these: buffer.
Data set [2] in a line: Upregulation of p38 MAPK expression in […] […] by flow cytometric analysis. The data set is classed as functional, cell-based. The conditions noted are these: Homo sapiens. The procedure, abridged: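 Heparinized fresh human whole blood exposed to graded compound concentrations in saline for 15 min at 37 °C. Red cells lysed and leukocytes fixed in one step, then permeabilized in ice-cold methanol 30 min. Stained with PE anti-phospho-p38MAPK (pT180/pY182, α/β/γ/δ isoforms). Single-colour PE flow cytometry on 20,000 gated events.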

The nature of data set [3]: Upregulation of CD11b expression in human […] by flow cytometric analysis. The data set is classed as functional, cell-based. The procedure, abridged: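 Fresh heparinized or anticoagulated human whole blood from healthy adults, incubated with graded compound dilutions 1 h at 37 °C, with saline negative controls. Kept on ice 15 min, then stained with anti-CD11b on ice 30 min so only surface CD11b was labelled. Red cells lysed and leukocytes fixed in one step; PE single-colour flow cytometry on 20,000 gated events.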

Calls of active or inactive are those of the source. The rule behind the calls is not given here.

Chain of Toll-like receptor 2 (O60603 whole entry): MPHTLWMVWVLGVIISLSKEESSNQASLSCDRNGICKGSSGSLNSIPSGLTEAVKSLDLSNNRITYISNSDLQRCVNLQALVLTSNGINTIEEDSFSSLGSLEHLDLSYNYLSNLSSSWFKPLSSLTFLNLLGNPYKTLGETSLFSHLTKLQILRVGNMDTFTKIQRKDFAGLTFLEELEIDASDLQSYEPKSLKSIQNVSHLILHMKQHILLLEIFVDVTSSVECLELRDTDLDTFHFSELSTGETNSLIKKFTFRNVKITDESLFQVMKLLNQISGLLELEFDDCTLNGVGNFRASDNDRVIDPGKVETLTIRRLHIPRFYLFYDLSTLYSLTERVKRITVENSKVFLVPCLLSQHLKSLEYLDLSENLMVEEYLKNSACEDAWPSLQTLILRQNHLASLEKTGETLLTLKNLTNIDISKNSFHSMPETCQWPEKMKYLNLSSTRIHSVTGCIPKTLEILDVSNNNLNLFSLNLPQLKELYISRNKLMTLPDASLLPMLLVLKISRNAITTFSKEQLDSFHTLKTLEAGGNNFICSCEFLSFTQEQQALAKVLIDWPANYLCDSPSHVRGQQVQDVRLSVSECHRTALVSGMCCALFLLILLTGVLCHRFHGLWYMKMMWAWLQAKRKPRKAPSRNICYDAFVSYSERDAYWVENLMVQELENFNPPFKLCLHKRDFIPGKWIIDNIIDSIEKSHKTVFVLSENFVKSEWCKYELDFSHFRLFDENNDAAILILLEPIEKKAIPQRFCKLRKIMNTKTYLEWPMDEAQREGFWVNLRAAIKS

With `CCCCCCCCCCCCCCCC(=O)OC[C@H](CSC[C@H](NC(=O)CC[C@H](N)C(=O)O)C(=O)NCC(=O)OC(C)C)OC(=O)CCCCCCCCCCCCCCC`, the EC50 on Toll-like receptor 2 was greater than 1000 nM.

As to `CCCCCCCCCCCC(=O)OC[C@H](CSC[C@H](N)C(=O)N[C@@H](CO)C(=O)O)OC(=O)CCCCCCCCCCC`, the EC50 at Toll-like receptor 2 was 6.48 nM. Still for that read-out and setting: as for `CCCCC/C=C\C/C=C\CCCCCCCC(=O)OC[C@H](CSC[C@H](N)C(=O)NCC(=O)OC(C)C)OC(=O)CCCCCCC/C=C\C/C=C\CCCCC`, the figure is 1 nM. On to `CCCCCCCCCCCCCCCC(=O)OC[C@H](CSC[C@H](N)C(=O)NCC(=O)OC(C)C)OC(=O)CCCCCCCCCCCCCCC`, for which the EC50 on Toll-like receptor 2 is 0.45 nM. As for `CCCCCCCCCCCCCCCC(=O)O[C@H](COC(=O)CNCCCOCCOCCOCC)CSC[C@H](N)C(=O)N[C@@H](CO)C(=O)O`, the EC50 at Toll-like receptor 2 was 2.11 nM. Also, the solubility entry in data set [1] is given as “soluble”. Turning to `CCCCCCCCCCCCCCCCOC(=O)CSC[C@H](N)C(=O)N[C@@H](CO)C(=O)OC`, the EC50 at Toll-like receptor 2 was greater than 1000 nM. The same measure, in the same setting: as for `CCCCCCCCCCCCCCCC(=O)OC[C@H](CSCC[C@H](N)C(=O)N[C@@H](CO)C(=O)O)OC(=O)CCCCCCCCCCCCCCC`, the figure is greater than 1000 nM; as for `CCCCCCCCCCCCCCCC(=O)OC[C@@H](O)CSC[C@H](N)C(=O)N[C@@H](CO)C(=O)O`, 1.95 nM; as for `CC/C=C\C/C=C\C/C=C\CCCCCCCC(=O)OC[C@H](CSC[C@H](N)C(=O)NCC(=O)OC(C)C)OC(=O)CCCCCCC/C=C\C/C=C\C/C=C\CC`, 0.87 nM. `CCCCCCCCCCCCCCCC(=O)OCCSC[C@H](N)C(=O)N[C@@H](CO)C(=O)OC`: the outcome in data set [2] and in data set [3] was Active. The EC50 at Toll-like receptor 2 stood at 4.44 nM. In the case of `CCCCCCCCCCCCCCCC(=O)OC[C@H](CSC(C)(C)[C@@H](N)C(=O)N[C@@H](CO)C(=O)OC)OC(=O)CCCCCCCCCCCCCCC`, the EC50 on Toll-like receptor 2 was greater than 1000 nM. `CCCCCCCCCCCCCCCC(=O)OC[C@H](C[Se]C[C@H](N)C(=O)N[C@@H](CO)C(=O)OC)OC(=O)CCCCCCCCCCCCCCC`: the EC50 on Toll-like receptor 2 stood at 0.26 nM.

Consider `CCCCCCCCCCCCCCCC(=O)O[C@H](COC(=O)CNCCCOCCOCCOCCCN)CSC[C@H](N)C(=O)N[C@@H](CO)C(=O)O`, for which, on Toll-like receptor 2, the EC50 came out at 1.55 nM. Besides, the solubility entry in data set [1] is “soluble”.

Regarding `CCOCCOCCOCCCNCC(=O)OC[C@H](CSC[C@H](N)C(=O)N[C@@H](CO)C(=O)O)OC(=O)CNCCCOCCOCCOCC`, on Toll-like receptor 2, the EC50 was greater than 1000 nM.

Take `CCCCCCCCCCCCCCCCCC(=O)OC[C@H](CSC[C@H](N)C(=O)N[C@@H](CO)C(=O)O)OC(=O)CCCCCCCCCCCCCCCCC`: the EC50 on Toll-like receptor 2 is 1.47 nM. The same measure, in the same setting: as for `CCCCCCCCCCCCCCCC(=O)OCCCSC[C@H](N)C(=O)N[C@@H](CO)C(=O)OC`, the figure is greater than 1000 nM. For `CCCCCCCCCCCCCC(=O)OC[C@H](CSC[C@H](N)C(=O)N[C@@H](CO)C(=O)O)OC(=O)CCCCCCCCCCCCC`, the EC50 at Toll-like receptor 2 is 0.56 nM. As for `CCCCCCCCCCCCCCCC(=O)O[C@H](CO)CSC[C@H](N)C(=O)N[C@@H](CO)C(=O)O`, the EC50 on Toll-like receptor 2 stood at 1.86 nM.

For `CCCCCCCCCCCCCCCC(=O)OC[C@H](CSCCC(=O)N[C@@H](CO)C(=O)OC)OC(=O)CCCCCCCCCCCCCCC`, at Toll-like receptor 2, the EC50 was greater than 1000 nM. In the case of `CCCCCCCCCCCCCCCC(=O)OCC(CSC[C@H](N)C(=O)N[C@@H](CO)C(=O)O)OC(=O)CCCCCCCCCCCCCCC` (mixture of isomers), the result in data set [2] and in data set [3] was Active. Turning to `CCCCCCCCCCCCCCCC(=O)O[C@H](COC(=O)CNCCCNCCCCNCCCN)CSC[C@H](N)C(=O)N[C@@H](CO)C(=O)O`, the EC50 on Toll-like receptor 2 came to 3.23 nM. Further, in data set [1], the solubility entry is given as “soluble”. As for `CCCCCCCCCCCCCCCC(=O)OC[C@H](CSC(C)(C)[C@H](N)C(=O)N[C@@H](CO)C(=O)O)OC(=O)CCCCCCCCCCCCCCC`, the EC50 on Toll-like receptor 2 is greater than 1000 nM. Regarding `CCCCCCCCCCCCCCCCOC(=O)CCSC[C@H](N)C(=O)N[C@@H](CO)C(=O)OC`, at Toll-like receptor 2, the EC50 was greater than 1000 nM.
